The source made the active and inactive calls. The rule behind the calls is not given here.
Tests used:
[1] = Toxicity in Balb/c nu/nu mouse xenografted with human ACHN cells assessed as effect on survival at 0.8 mg/kg, ip administered once daily for 21 days; format: organism-based; settings: in vivo, 504 h
Outline: (§1)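 Male athymic Balb/c nu/nu mice, four weeks old, acclimatised 1 week. 10^7 ACHN cells in 0.2 mL PBS injected into the right flank. At about 150 mm3, mice randomised into PBS control or 0.8 mg/kg groups, dosed ip daily for three weeks. Tumours measured by caliper (volume = 0.5 × L × W²) with body weight recorded. Endpoint tumour weight, sections stained by H&E and TUNEL. Tissue lysed for immunoblot.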

ACHN [2] = experiment: Induction of apoptosis in human ACHN cells assessed as late apoptotic cells at 50 nM measured after 24 hrs by Annexin V-FITC/propidium iodide staining based flow cytometry (reference value: 0%); format: functional
ACHN [3] = experiment: Down regulation of ETS1 mRNA expression in human ACHN cells at 25 to 50 nM measured after 24 hrs by qRT-PCR analysis; format: functional, cell-based
ACHN [4] = experiment: Down regulation of LDHA mRNA expression in human ACHN cells at 25 to 50 nM measured after 24 hrs by qRT-PCR analysis; format: functional, cell-based
Peroxiredoxin-1 = molecular target: T1, Peroxiredoxin-1 (Homo sapiens, UniProt Q06830); experiment: Binding affinity to full-length human PRDX1 by surface plasmon resonance analysis
T1 sequence (Q06830 whole entry): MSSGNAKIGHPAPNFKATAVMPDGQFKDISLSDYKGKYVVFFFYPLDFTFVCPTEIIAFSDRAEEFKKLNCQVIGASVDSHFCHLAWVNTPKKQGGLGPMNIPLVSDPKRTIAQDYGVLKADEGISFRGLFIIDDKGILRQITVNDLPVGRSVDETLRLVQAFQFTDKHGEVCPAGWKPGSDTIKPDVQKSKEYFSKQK
Outline: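 Full-length human PRDX1 immobilised on a CM5 chip (Biacore T100). Analyte concentration series diluted in 10 mM Hepes pH 7.4, injected over the protein surface and a protein-free reference surface in a single step.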

Mus musculus = experiment: Up regulation of PRDX1 mRNA expression in human ACHN cells xenografted Balb/c nu/nu mouse at 0.8 mg/kg, ip administered once daily for 21 days measured post-last dose by qRT-PCR analysis; format: functional, organism-based
[5] = molecular target: T2, Peroxiredoxin-1 (Homo sapiens) (UniProt Q06830); experiment: Induction of PRDX1 nuclear translocation in human ACHN cells at 25 to 50 nM measured after 24 hrs by DAPI staining-based microscopic analysis; format: cell-based
T2 sequence (whole entry): T1 sequence (Q06830 whole entry)
Outline: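 ACHN cells exposed 24 h to 25 or 50 nM, fixed in 4% paraformaldehyde 10 min and permeabilised with 0.5% Triton X-100. Blocked with 10% FBS, 4 °C, 12 h. Stained with anti-PRDX1 overnight, FITC secondary 2 h RT, DAPI nuclear counterstain. Confocal imaging scored mean fluorescence intensity (n = 9).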

ACHN [6] = experiment: Down regulation of HK2 mRNA expression in human ACHN cells at 25 to 50 nM measured after 24 hrs by qRT-PCR analysis; format: functional, cell-based
ACHN [7] = experiment: Antitumor activity against human ACHN cells xenografted in Balb/c nu/nu mouse assessed as tumor growth inhibition at 0.8 mg/kg, ip administered once daily for 21 days measured post-last dose by TUNEL staining-based assay; format: functional, organism-based; outline: as §1
ACHN [8] = experiment: Induction of apoptosis in human ACHN cells assessed as viable cells at 50 nM measured after 24 hrs by Annexin V-FITC/propidium iodide staining based flow cytometry (reference value: 100%); format: functional; settings: read-out: Activity
ACHN [9] = experiment: Down regulation of SOD2 mRNA expression in human ACHN cells at 25 to 50 nM measured after 24 hrs by qRT-PCR analysis; format: functional, cell-based
ACHN [10] = experiment: Induction of apoptosis in human ACHN cells assessed as necrotic cells at 50 nM measured after 24 hrs by Annexin V-FITC/propidium iodide staining based flow cytometry (reference value: 0%); format: functional

C/C=C(\C)[C@H](O)[C@H](C)/C=C(C)/C=C/C/C(C)=C/Cc1nc(OC)c(OC)c(O)c1C [PIERICIDIN A]
Activity [1]: Non-Toxic | Activity (ACHN [2]): 1.3% | Activity (ACHN [3]): Active | Activity (ACHN [4]): Active | Kd (Peroxiredoxin-1): 2610 nM | Activity (Mus musculus): Active | Activity [5]: Active | Activity (ACHN [6]): Active | TGI (ACHN [7]): Active | viability at 0.05 µM (ACHN [8]): 81.9% | Activity (ACHN [9]): Active | Activity (ACHN [10]): 15.9%

From ChEMBL document CHEMBL4311948, “Exploring the Natural Piericidins as Anti-Renal Cell Carcinoma Agents Targeting Peroxiredoxin 1” (J Med Chem, 2019)
